Data: PMC6188675 (Journal of medicinal chemistry, 2013)

Experiments:
LNCaP cells = experiment: MTT cytotoxicity assay in LNCaP cells; format: cell-based
[1] = target: IN 3'-processing catalysis (Human immunodeficiency virus type 1 group M subtype B, UniProt P12497); experiment: IN enzymatic assay, 3'-processing; format: biochemical, HIV-1
[2] = target: IN strand transfer catalysis (Human immunodeficiency virus type 1 group M subtype B, UniProt P12497); experiment: IN enzymatic assay, strand transfer; format: biochemical, HIV-1
[3] = test system: Flag-6x-histidine construct; experiment: Quench counter-screen; settings: compounds tested at 10 µM
Outline: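 Run as the integrase–LEDGF/p75 AlphaScreen, with one Flag-6xhistidine construct replacing both proteins. Compound incubations were 30 min then 60 min at 4 °C. Ni-chelate donor and anti-FLAG acceptor beads were added at 20 µg/mL each for 1 h at 30 °C, kept from light. Acceptor-bead emission gave percent inhibition.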

HIV-1 = experiment: Antiviral MTT/MT-4 assay; format: cell-based; settings: MT-4 cells, 13 µM

| SMILES | cytotoxicity in MTT LNCaP assay (in words) (LNCaP cells) | IC50 [1] | IC50 [2] | Quench % Inhib. [3] | antiviral activity at maximum testable concentration (HIV-1) |
| --- | --- | --- | --- | --- | --- |
| CCCC(=O)NC(c1ccccc1)c1ccc2cccnc2c1O (stereo not shown) [Q1-1] | notable cytotoxicity | > 20 µM | > 20 µM | <50% | – |
| CCC(=O)NC(c1ccccc1OC)c1ccc2cccnc2c1O (stereo not shown) [Q1–2] | notable cytotoxicity | > 20 µM | > 20 µM | <50% | – |
| COc1cccc(C(NC(C)=O)c2ccc3cccnc3c2O)c1 (stereo not shown) [Q1–3] | – | > 20 µM | > 20 µM | <50% | – |
| CCC(=O)NC(c1ccc(OC)cc1)c1cc([N+](=O)[O-])c2cccnc2c1O (stereo not shown) [Q1–4] | – | > 20 µM | > 20 µM | <50% | – |
| CC(=O)NC(c1ccccc1)c1cc(Cl)c2cccnc2c1O (stereo not shown) [Q1–5] | – | > 20 µM | > 20 µM | <50% | – |
| CCC(=O)NC(c1cccs1)c1cc([N+](=O)[O-])c2cccnc2c1O (stereo not shown) [Q1–6] | – | > 20 µM | > 20 µM | <50% | – |
| COc1ccc(C(NC(C)=O)c2cc([N+](=O)[O-])c3cccnc3c2O)cc1OC (stereo not shown) [Q1–7] | – | – | – | <50% | – |
| CCC(=O)NC(c1ccco1)c1cc(Cl)c2cccnc2c1O (stereo not shown) [Q1–8] | – | – | – | <50% | – |
| CCC(=O)NC(c1ccc(OC)c(OC)c1)c1cc(Cl)c2cccnc2c1O (stereo not shown) [Q1–9] | – | – | – | <50% | – |
| CC(=O)NC(c1ccc(N(C)C)cc1)c1cc(Cl)c2cccnc2c1O (stereo not shown) [Q1–10] | – | – | – | <50% | – |
| CCCC(=O)NC(c1ccc(OC)cc1)c1ccc2cccnc2c1O (stereo not shown) [Q1–11] | – | – | – | <50% | – |
| Oc1ccccc1C(Nc1nccs1)c1ccc2cccnc2c1O (stereo not shown) [Q1–12] | – | – | – | <50% | – |
| Cc1ccccc1NCc1ccc(O)c2ncccc12 [Q2-1] | – | – | – | <50% | – |
| Oc1ccc(Cc2ccc(O)c3ncccc23)c2cccnc12 [Q2-2] | notable cytotoxicity | – | – | <50% | – |
| Oc1ccc(CNc2ccc(C(F)(F)F)cc2)c2cccnc12 [Q2–3] | – | > 20 µM | > 20 µM | <50% | – |
| Cc1cccc(NCc2ccc(O)c3ncccc23)n1 [Q2–4] | – | > 20 µM | > 20 µM | <50% | – |
| Oc1ccc(CNc2cccc(C(F)(F)F)c2)c2cccnc12 [Q2–5] | – | > 20 µM | > 20 µM | <50% | – |
| Cc1cccc(NCc2ccc(O)c3ncccc23)c1C [Q2–6] | – | > 20 µM | > 20 µM | <50% | no antiviral activity could be detected |
| COc1cccc(NCc2ccc(O)c3ncccc23)c1 [Q2–7] | notable cytotoxicity | > 20 µM | > 20 µM | <50% | – |

| SMILES | cytotoxicity in MTT LNCaP assay (in words) (LNCaP cells) | IC50 [1] | IC50 [2] | Quench % Inhib. [3] | antiviral activity at maximum testable concentration (HIV-1) |
| --- | --- | --- | --- | --- | --- |
| Cc1ccc(NCc2ccc(O)c3ncccc23)cc1 [Q2–8, 5-((p-tolylamino)methyl)quinolin-8-ol] | – | – | – | <50% | – |
| Cc1cccnc1NCc1ccc(O)c2ncccc12 [Q2–9] | – | > 20 µM | > 20 µM | <50% | – |
| Oc1ccc(CNc2ccccc2F)c2cccnc12 [Q2–10] | – | > 20 µM | > 20 µM | <50% | – |
| Cc1cccc(NCc2ccc(O)c3ncccc23)c1 [Q2–11] | – | > 20 µM | > 20 µM | <50% | – |
| CCOc1ccc(NCc2ccc(O)c3ncccc23)cc1 [Q2–12] | – | – | – | <50% | – |
| Cc1ccc(NCc2ccc(O)c3ncccc23)cc1C [Q2–13, 5-(((3,4-dimethylphenyl)amino)methyl)quinolin-8-ol] | – | – | – | <50% | – |
| Oc1ccc(CNc2ccccc2Cl)c2cccnc12 [Q2–14] | – | – | – | <50% | – |
| Oc1ccc(CN2CCCCC2)c2cccnc12 [Q3-1] | negligible inhibition of cell growth | – | – | <50% | – |
| CN1CCN(Cc2ccc(O)c3ncccc23)CC1 [Q3-2] | negligible inhibition of cell growth | – | – | <50% | – |
| CCOC(=O)C1CCCN(Cc2ccc(O)c3ncccc23)C1 (stereo not shown) [Q3–6] | – | – | – | <50% | – |
| Oc1ccc(CN2CCN(c3ccccc3)CC2)c2cccnc12 [Q3–7] | notable cell-growth inhibition | – | – | <50% | – |
| CCOC(=O)C1CCN(Cc2ccc(O)c3ncccc23)CC1 [Q3–8] | – | > 20 µM | > 20 µM | <50% | – |
| Oc1ccc(CN2CCN(Cc3ccccc3)CC2)c2cccnc12 [Q3–9] | – | > 20 µM | > 20 µM | <50% | – |
| Cc1ccc(S(=O)(=O)NC(=O)Oc2cccc3cccnc23)cc1 [Q4-1] | low cytotoxicity | > 20 µM | > 20 µM | <50% | – |
| O=C(CC(Sc1cccc2cccnc12)c1ccc(OC(F)F)cc1)c1ccco1 (stereo not shown) [Q5-1] | – | > 20 µM | > 20 µM | <50% | – |
| O=C(CC(Sc1cccc2cccnc12)c1ccc(F)cc1)c1cccs1 (stereo not shown) [Q5-2] | – | > 20 µM | > 20 µM | <50% | – |
| Oc1ccc(Cl)c2cccnc12 [QA, 5-chloroquinolin-8-ol] | – | > 20 µM | > 20 µM | <50% | – |
| Oc1c(Cl)cc(Cl)c2cccnc12 [QB, 5,7-dichloroquinolin-8-ol] | – | > 20 µM | > 20 µM | <50% | – |
| CCOCc1ccc(O)c2ncccc12 [QC, 5-(ethoxymethyl)quinolin-8-ol] | – | > 20 µM | > 20 µM | <50% | – |
